This note sets out measurements from ChEMBL document CHEMBL5335768, “Expanding the knowledge around antitubercular 5-(2-aminothiazol-4-yl)isoxazole-3-carboxamides: Hit-to-lead optimization and release of a novel antitubercular chemotype via scaffold derivatization” (Eur J Med Chem, 2023).

Series [1] has as its system Mycobacterium tuberculosis. Nature of the series: Antitubercular activity against Mycobacterium tuberculosis H37Rv assessed as inhibition of bacterial growth incubated for 7 days by REMA method. In kind it is functional.
In series [2] the test system is Mycobacterium marinum. The conditions noted are these: ATCC BAA-535, time 3.0 weeks.
Series [3] can be described thus: Cytotoxicity against human THP-1 cells assessed as reduction in cell viability measured after 72 hrs by MTT assay. In kind it is toxicity, cell-based. The method in brief:
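THP-1 monocytes were differentiated to macrophages with PMA 100 ng/mL for 72 h. They were then exposed to compounds at 1, 10, 50 and 100 μM for 72 h, each tested twice. MTT at 1 mg/mL in RPMI with 5% FBS was added for 2 h at 37 °C; formazan was dissolved in DMSO and read at 570 nm. Viability is given as % of control; IC50 from non-linear regression.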
(In general: Tetrazolium assays rely on reduction of a dye to a coloured formazan, in cell work by metabolically active cells.)

The test system of series [4] is Mycobacteroides abscessus. Description: Antitubercular activity against Mycobacterium abscessus Bamboo assessed as inhibition of bacterial growth upto 100 uM measured after 3 days by broth microdilution method. The conditions noted are these: time 3.0 day. Type of series: functional, organism-based. The method in brief: (§1)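 Twofold serial dilutions inoculated at OD600 0.05; incubated at 37 °C, shaking at 110 rpm, for 3 days (M. abscessus Bamboo) or 4 days (M. avium 11). […] Clarithromycin positive control; data representative of two independent replicates.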
A general note: Broth dilution looks for growth in wells or tubes with falling amounts of substance.

In series [5] the test system is Mycobacterium avium. Nature of the series: Antitubercular activity against Mycobacterium avium 11 assessed as inhibition of bacterial growth upto 100 uM measured after 4 days by broth microdilution method. Type of series: functional, organism-based. The conditions noted are these: time 4.0 day. The method in brief:
as §1

Setting [6] is: Mycobacterium tuberculosis, H37Rv, 168 h, time 7 day, read-out: MIC90.

One may read the MIC90 as the lowest concentration that inhibits either 90% of growth or 90% of the strains tested, depending on the study. As usually defined, the IC50 is the concentration that inhibits the measured activity by half.

≈ marks a conversion by molar mass, not a printed value. Calls of active or inactive are those of the source. No cut-off for these calls is given here.

Turning to `CN[C@@H]1[C@H](O[C@H]2[C@H](O[C@H]3[C@H](O)[C@@H](O)[C@H](N=C(N)N)[C@@H](O)[C@@H]3N=C(N)N)O[C@@H](C)[C@]2(O)C=O)O[C@@H](CO)[C@H](O)[C@H]1O` [STREPTOMYCIN], the MIC90 in series [1] (setting [6]) was determined as 0.25 µg/mL (≈ 0.43 µM).

With `O=C(Nc1cccc(O)c1)c1cc(C(=O)Nc2nc3ccccc3s2)on1`, the MIC90 entry in series [2] and in series [1] (time 7.0 day) was “inactive” each time.

On to `Cc1cc(C)cc(Nc2nc(-c3cc(C(=O)Nc4ccccn4)no3)cs2)c1`, for which, in series [1] (setting [6]), the MIC90 is more than 20 µg/mL.

As for `O=C(Nc1ccccn1)c1cc(-c2csc(Nc3ccc(CO)cc3)n2)on1`, the MIC90 in series [1] (setting [6]) is more than 20 µg/mL.

Regarding `O=C(Nc1ccccc1)c1cc(-c2csc(Nc3cc(F)cc(F)c3)n2)on1`, in series [1] (setting [6]), the MIC90 is more than 20 µg/mL.

As to `CCOc1cccc(NC(=O)c2cc(-c3csc(Nc4ccc(C)cc4)n3)on2)c1`, the MIC90 in series [1] (setting [6]) was more than 20 µg/mL.

For the compound `O=C(Nc1ccccc1)c1cc(C(=O)Nc2nc3ccccc3s2)on1`, the MIC90 result in series [2] and in series [1] (time 7.0 day) was “inactive” in each case.

Turning to `Cc1ccc2nc(NC(=O)c3cc(C(=O)Nc4ccccc4)no3)sc2c1`, the MIC90 result in series [2] and in series [1] (time 7.0 day) was “inactive” in each case.

Consider `Cc1ccc(Nc2nc(-c3cc(C(=O)Nc4ccccn4)no3)cs2)c(O)c1`, for which the MIC90 in series [1] (setting [6]) was more than 20 µg/mL.

For `Cc1ccc(Nc2nc(-c3cc(C(=O)Nc4ccc(C)cc4Cl)no3)cs2)cc1`, the MIC90 in series [1] (setting [6]) was more than 20 µg/mL.

For the compound `Cc1ccc(Nc2nc(-c3cc(C(=O)Nc4ccccc4O)no3)cs2)cc1`, the 50% inhibitory concentration (IC50) at 72 h in series [3] came out at 53.1 µg/mL (≈ 135 µM). Also, in series [1] (setting [6]), the MIC90 amounted to 0.5 µg/mL (≈ 1.27 µM).

Consider `Cc1ccc(Nc2nc(-c3cc(C(=O)N4CCCC4)no3)cs2)cc1`, for which the 50% inhibitory concentration (IC50) at 72 h in series [3] is more than 100 µg/mL. Also, in series [1] (setting [6]), the MIC90 was more than 20 µg/mL.

In the case of `Cc1ccc(Nc2nc(-c3cc(C(=O)Nc4cccc(C(F)(F)F)c4)no3)cs2)cc1`, the MIC90 in series [1] (setting [6]) is more than 20 µg/mL.

Turning to `O=C(Nc1ccc(O)cc1)c1cc(C(=O)Nc2nc3ccccc3s2)on1`, the MIC90 result in series [2] and in series [1] (time 7.0 day) was “inactive” throughout.

In the case of `Cc1cccc(NC(=O)c2cc(C(=O)Nc3nc4ccccc4s3)on2)c1`, the MIC90 result in series [2] and in series [1] (time 7.0 day) was “inactive” each time.

As to `CCOC(=O)c1cc(-c2cccc(Nc3ccc(C)cc3)n2)on1`, the half-maximal inhibitory concentration (IC50) at 72 h in series [3] is more than 100 µg/mL. In addition, the MIC90 in series [1] (setting [6]) was 1.25 µg/mL (≈ 3.87 µM).

For `O=C(Nc1ccccc1)c1cc(-c2csc(Nc3ccc(CO)cc3)n2)on1`, the MIC90 in series [1] (setting [6]) is more than 20 µg/mL.

Consider `Cc1ccc(Nc2nc(-c3cc(C(=O)Nc4ccc(Cl)cc4)no3)cs2)cc1`, for which the MIC90 in series [1] (setting [6]) is more than 40 µg/mL.

On to `Cc1ccc(Nc2nc(-c3cc(C(=O)Nc4ccnnc4)no3)cs2)cc1`, for which the MIC90 in series [1] (setting [6]) is more than 20 µg/mL.

`Cc1ccc(Nc2nc(-c3cc(C(=O)Nc4cccc(O)c4)no3)cs2)cc1`: in series [3], the half-maximal inhibitory concentration (IC50) at 72 h was 48.7 µg/mL (≈ 124 µM). Besides, the result in series [4] and in series [5] was inactive. Further, the MIC90 in series [1] (setting [6]) was determined as 0.5 µg/mL (≈ 1.27 µM).

In the case of `O=C(Nc1cccc(F)c1)c1cc(C(=O)Nc2nc3ccccc3s2)on1`, the MIC90 result in series [2] and in series [1] (time 7.0 day) was “inactive” throughout.

Take `NNC(=O)c1ccncc1` [ISONIAZID]: the MIC90 in series [1] (time 7 day) was 0.025 µg/mL (≈ 0.182 µM).

Regarding `Cc1ccc(Nc2nc(-c3cc(C(=O)Nc4ccccc4)no3)cs2)cc1O`, in series [3], the half-maximal inhibitory concentration (IC50) at 72 h is more than 100 µg/mL. Besides, the MIC90 in series [1] (setting [6]) was determined as 2.5 µg/mL (≈ 6.37 µM).

Regarding `Cc1ccc2nc(NC(=O)c3cc(C(=O)Nc4ccc(O)cc4)no3)sc2c1`, the MIC90 entry in series [2] and in series [1] (time 7.0 day) was “inactive” in each case.

In the case of `Cc1ccc(Nc2nc(-c3cc(C(=O)Nc4cccc(F)c4)no3)cs2)cc1`, the outcome in series [4] and in series [5] was inactive. Also, in series [1] (setting [6]), the MIC90 was 2.5 µg/mL (≈ 6.34 µM).

Turning to `O=C(Nc1ccccn1)c1cc(-c2csc(Nc3cc(Cl)cc(Cl)c3)n2)on1`, the MIC90 in series [1] (setting [6]) is more than 20 µg/mL.

In the case of `Cc1cccc(NC(=O)c2cc(C(=O)Nc3nc4ccc(C)cc4s3)on2)c1`, the MIC90 entry in series [2] and in series [1] (time 7.0 day) was “inactive” in each case.

As to `Cc1ccc(Nc2nc(-c3cc(C(=O)Nc4cccc(C)c4)no3)cs2)cc1`, in series [3], the IC50 at 72 h turned out to be 10.7 µg/mL (≈ 27.4 µM). The outcome in series [4] and in series [5] was inactive. Further, the MIC90 in series [1] (setting [6]) amounted to 0.5 µg/mL (≈ 1.28 µM).

Regarding `Cc1ccc(Nc2nc(-c3cc(C(=O)Nc4ccncc4)no3)cs2)cc1`, in series [3], the IC50 at 72 h was 29.9 µg/mL (≈ 79.2 µM). The result in series [4] and in series [5] was inactive. Moreover, in series [1] (setting [6]), the MIC90 stood at 1 µg/mL (≈ 2.65 µM).

`Cc1ccc(Nc2nc(-c3cc(C(=O)NCc4cccs4)no3)cs2)cc1`: the MIC90 in series [1] (setting [6]) is more than 20 µg/mL.

For `Cc1ccc2nc(NC(=O)c3cc(C(=O)Nc4ccccn4)no3)sc2c1`, the MIC90 entry in series [2] and in series [1] (time 7.0 day) was “inactive” throughout.

Consider `Cc1cc(C)cc(Nc2nc(-c3cc(C(=O)Nc4ccccc4)no3)cs2)c1`, for which the IC50 at 72 h in series [3] was 70.9 µg/mL (≈ 182 µM). Further, the result in series [4] and in series [5] was inactive. Besides, the MIC90 in series [1] (setting [6]) was 1 µg/mL (≈ 2.56 µM).

On to `O=C(Nc1ccccc1)c1cc(-c2csc(Nc3cc(Cl)cc(Cl)c3)n2)on1`, for which the MIC90 in series [1] (setting [6]) is more than 20 µg/mL.

As to `Cc1ccc(Nc2nc(-c3cc(C(=O)Nc4ccccc4F)no3)cs2)cc1`, the IC50 at 72 h in series [3] turned out to be 33.9 µg/mL (≈ 85.9 µM). For the same compound, in series [1] (setting [6]), the MIC90 was 1 µg/mL (≈ 2.54 µM).

As for `Cc1ccc(Nc2nc(-c3cc(C(=O)Nc4cc(C)cc(C)c4)no3)cs2)cc1`, in series [1] (setting [6]), the MIC90 is more than 20 µg/mL.

As to `Cc1ccc(Nc2nc(-c3cc(C(=O)Nc4nccs4)no3)cs2)cc1`, in series [1] (setting [6]), the MIC90 was more than 40 µg/mL.

Turning to `Cc1ccc(Nc2nc(-c3cc(C(=O)Nc4ccc(F)cc4)no3)cs2)cc1`, in series [3], the IC50 at 72 h is 46.8 µg/mL (≈ 119 µM). For the same compound, the result in series [4] and in series [5] was inactive. For the same compound, the MIC90 in series [1] (setting [6]) came out at 1 µg/mL (≈ 2.54 µM).

`Cc1ccc(NC(=O)c2cc(-c3csc(Nc4ccc(C)cc4)n3)on2)cc1`: the 50% inhibitory concentration (IC50) at 72 h in series [3] was 47.5 µg/mL (≈ 122 µM). In addition, the MIC90 in series [1] (setting [6]) is 1 µg/mL (≈ 2.56 µM).

Take `Cc1ccc(Nc2nc(-c3cc(C(=O)Nc4ccc(C)cc4C)no3)cs2)cc1`: the MIC90 in series [1] (setting [6]) is more than 20 µg/mL.

Consider `O=C(Nc1ccccn1)c1cc(C(=O)Nc2nc3ccccc3s2)on1`, for which the MIC90 entry in series [2] and in series [1] (time 7.0 day) was “inactive” in each case.

With `Cc1ccc(Nc2nc(-c3cc(C(=O)Nc4cccnc4)no3)cs2)cc1`, the MIC90 in series [1] (setting [6]) came out at 10 µg/mL (≈ 26.5 µM).

As to `Cc1ccc(Nc2nc(-c3cc(C(=O)Nc4ncc(C)s4)no3)cs2)cc1`, in series [1] (setting [6]), the MIC90 is more than 20 µg/mL.

Take `Cc1ccc(Nc2nc(-c3cc(C(=O)Nc4ccccc4)no3)co2)cc1`: the IC50 at 72 h in series [3] was more than 100 µg/mL. The outcome in series [4] and in series [5] was inactive. Moreover, in series [1] (setting [6]), the MIC90 was 1 µg/mL (≈ 2.77 µM).

In the case of `Cc1ccc(Nc2nc(-c3cc(C(=O)Nc4ccccn4)no3)co2)cc1`, in series [3], the IC50 at 72 h was 70.9 µg/mL (≈ 196 µM). Besides, the MIC90 in series [1] (setting [6]) is 2.5 µg/mL (≈ 6.92 µM).

For `Cc1ccc(Nc2nc(-c3cc(C(=O)Nc4ccccc4C)no3)cs2)cc1`, in series [3], the IC50 at 72 h was 63.7 µg/mL (≈ 163 µM). The result in series [4] and in series [5] was inactive. In series [1] (setting [6]), the MIC90 came out at 1 µg/mL (≈ 2.56 µM).

As to `COc1ccc2sc(NC(=O)c3cc(C(=O)Nc4cccc(C)c4)no3)nc2c1`, the MIC90 entry in series [2] and in series [1] (time 7.0 day) was “inactive” throughout.

As to `Cc1ccc(Nc2nc(-c3cc(C(=O)Nc4ncccc4C)no3)cs2)cc1`, in series [1] (setting [6]), the MIC90 is more than 20 µg/mL.

Consider `O=C(Nc1ccccn1)c1cc(-c2csc(Nc3cc(F)cc(F)c3)n2)on1`, for which, in series [1] (setting [6]), the MIC90 was more than 20 µg/mL.
